# Laboratory results as given in ChEMBL document CHEMBL1150198, “DNA as an affinity probe useful in the detection and isolation of biologically active natural products” (J Nat Prod, 1991).
# Starred links: 1 amine or outer side, 2 acyl side, 3 side chain; linkers in the order of their positions; H or OH if unused. Positions of bridges follow the written chain, without caps; N, C: chain ends. Non-standard residues stand in square brackets, D forms with d. Residues, ends and D or L forms follow the SMILES beside them. Chains are numbered I, II in the order given. Actinocin(9to1) = Cc1c2oc3c(C)ccc(C(=O)[*:1])c3nc-2c(C(=O)[*:2])c(N)c1=O; NMeV = CN[C@H](C(=O)O)C(C)C; Sar = CNCC(=O)O
# Experiments:
# Calf thymus DNA = assay: Binding affinity to calf thymus DNA assessed as reduction in DNA peak by pre-incubation method; type: nucleic-acid assay; parameters: concentration or dose not given beside the values; settings: Bos taurus
# Outline: (§1)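 Nucleic acid at 0.1 mg/ml in water; test substance at 1.0 mg/ml in water or MeOH, mixed 1:1 (v/v) and held at ambient temperature for 5–30 min. 40 or 80 µl injected onto a C18 reversed-phase column equilibrated in H2O-MeOH (80:20), 1 ml/min, with 254 nm detection. The free nucleic-acid peak (~1.2 min) was compared with nucleic acid injected alone.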
# Nucleic Acid = assay: Binding affinity to yeast tRNA assessed as reduction in tRNA peak by pre-incubation method; type: nucleic-acid assay; parameters: concentration or dose not given beside the values; settings: Saccharomyces cerevisiae; outline: as §1
Compound,Activity (Calf thymus DNA),Activity (Nucleic Acid)
CC(C)=CC(=O)O[C@@H]1C(C)=C2C(=O)C=C(C)[C@]2(O)[C@H]2OC(=O)C[C@@H]2[C@H]1O,30%,–
Nc1c2ccccc2nc2ccccc12,> 70%,100%
Cc1c2ccncc2c(C)c2c1[nH]c1ccccc12,> 70%,30%
COc1cccc2c1C(=O)c1c(O)c3c(c(O)c1C2=O)C[C@@](O)(C(=O)CO)C[C@@H]3O[C@H]1C[C@H](N)[C@H](O)[C@H](C)O1,100%,100%
C=C1C(=O)O[C@@H]2C3O[C@]3(C)CC/C=C(\C)CC[C@@H]12 (stereo partly specified),30%,< 30%
CC[n+]1c(-c2ccccc2)c2cc(N)ccc2c2ccc(N)cc21,100%,100%
CC[C@]1(O)C[C@H]2CN(CCc3c([nH]c4ccccc34)[C@@](C(=O)OC)(c3cc4c(cc3OC)N(C=O)[C@H]3[C@@](O)(C(=O)OC)[C@H](OC(C)=O)[C@]5(CC)C=CCN6CC[C@]43[C@@H]65)C2)C1,> 70%,100%
CC[C@]1(O)C[C@@H]2CN(CCc3c([nH]c4ccccc34)[C@@](C(=O)OC)(c3cc4c(cc3OC)N(C)[C@H]3[C@@](O)(C(=O)OC)[C@H](OC(C)=O)[C@]5(CC)C=CCN6CC[C@]43[C@@H]65)C2)C1,> 70%,100%
COc1cc2c(ccc3c4cc(OC)c(OC)cc4c[n+](C)c23)cc1O,100%,100%
BLEOMYCIN,< 30%,> 70%
COC(=O)CC1(O)C=CC(=O)C=C1,30%,< 30%
COc1cc2c(c3c1c(=O)c1ccccc1n3C)C=CC(C)(C)O2,< 30%,–
COc1ccc2c(c1)c1ccnc3ccc(=O)n2c31,30%,–
COc1cccc2c1C(=O)c1c(O)c3c(c(O)c1C2=O)C[C@@](O)(C(C)=O)C[C@@H]3O[C@H]1C[C@H](N)[C@H](O)[C@H](C)O1,100%,–
"Cc1c2oc3c(C)ccc(C(=O)N[C@@H]4C(=O)N[C@H](C(C)C)C(=O)N5CCC[C@H]5C(=O)N(C)CC(=O)N(C)[C@@H](C(C)C)C(=O)O[C@@H]4C)c3nc-2c(C(=O)N[C@@H]2C(=O)N[C@H](C(C)C)C(=O)N3CCC[C@H]3C(=O)N(C)CC(=O)N(C)[C@@H](C(C)C)C(=O)O[C@@H]2C)c(N)c1=O (I: T[dV]P[Sar][NMeV] / II: T[dV]P[Sar][NMeV]; ester I:1-I:C, II:1-II:C; linker I:N-II:N via Actinocin(9to1))",30%,< 30%
C=C1C(=O)O[C@H]2[C@H]1[C@@H](O)[C@H](O)C(C)=C1C[C@H]3O[C@@]3(C)[C@@H]12,30%,< 30%
COc1cc2c(c(OC)c1OC)-c1ccc(OC)c(=O)cc1[C@@H](NC(C)=O)CC2,< 30%,< 30%
C=C1C(=O)O[C@H]2[C@H]1[C@@H](O)[C@H](OC(=O)C=C(C)C)C(C)=C1C[C@H]3O[C@@]3(C)[C@@H]12,30%,–
